ChEMBL document CHEMBL1667800, “Synthesis, DNA/RNA affinity and antitumour activity of new aromatic diamidines linked by 3,4-ethylenedioxythiophene” (Eur J Med Chem, 2011)

Columns and labels:
MCF7 = experiment: Cytotoxicity against human MCF7 cells after 72 hrs by MTT assay; format: functional; details: MCF7, 72 h
Outline: (§1)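 Cells were seeded at 2 × 10^4 cells/mL and attached overnight at 37 °C, 5% CO2. They were then exposed for 72 h to compounds from aqueous stocks (working solutions 10^-3–10^-6 mol dm^-3). MTT was added for 4 h at 37 °C, formazan dissolved in DMSO, and absorbance read at 570 nm. GI50 is the mean ± SD of three independent experiments run in triplicate.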

HeLa [1] = experiment: Induction of cell cycle arrest in human HeLa assessed as accumulation at S-phase at 5x10'-5 M after 48 hrs by FACS analysis (RVb = 62.2+/-4.4%); format: functional
HeLa [2] = experiment: Cytotoxicity against human HeLa cells after 72 hrs by MTT assay; format: functional; outline: as §1
HeLa [3] = experiment: Induction of cell cycle arrest in human HeLa assessed as accumulation at S-phase at 5x10'-5 M after 72 hrs by FACS analysis (RVb = 62.2+/-4.4%); format: functional
HeLa [4] = experiment: Induction of cell cycle arrest in human HeLa assessed as accumulation at G2/M-phase at 5x10'-5 M after 24 hrs by FACS analysis (RVb = […]); format: functional
HeLa [5] = experiment: Induction of cell cycle arrest in human HeLa assessed as accumulation at G0/G1-phase at 5x10'-5 M after 72 hrs by FACS analysis (RVb = 62.2+/-4.4%); format: functional
[6] = Cytotoxicity against MDCK cells after 72 hrs by MTT assay; format: cell-based, Canis lupus familiaris; details: dog; outline: as §1
HeLa [7] = experiment: Induction of cell cycle arrest in human HeLa assessed as accumulation at G2/M-phase at 5x10'-5 M after 48 hrs by FACS analysis (RVb = […]); format: functional
AGS = experiment: Cytotoxicity against human AGS cells after 72 hrs by MTT assay; format: functional; outline: as §1
HeLa [8] = experiment: Induction of cell cycle arrest in human HeLa assessed as accumulation at G0/G1-phase at 5x10'-5 M after 24 hrs by FACS analysis (RVb = 62.2+/-4.4%); format: functional
HeLa [9] = experiment: Induction of cell cycle arrest in human HeLa assessed as accumulation at G0/G1-phase at 5x10'-5 M after 48 hrs by FACS analysis (RVb = 62.2+/-4.4%); format: functional
NCI-H358 = experiment: Cytotoxicity against human NCI-H358 cells after 72 hrs by MTT assay; format: functional; details: NCI-H358, 72 h; outline: as §1
HEp-2 = experiment: Cytotoxicity against human Hep2 cells after 72 hrs by MTT assay; format: functional; details: HEp-2, 72 h; outline: as §1
HeLa [10] = experiment: Induction of cell cycle arrest in human HeLa assessed as accumulation at G2/M-phase at 5x10'-5 M after 72 hrs by FACS analysis (RVb = […]); format: functional
HeLa [11] = experiment: Induction of cell cycle arrest in human HeLa assessed as accumulation at S-phase at 5x10'-5 M after 24 hrs by FACS analysis (RVb = 62.2+/-4.4%); format: functional
MIA PaCa-2 = experiment: Cytotoxicity against human MIAPaCa2 cells after 72 hrs by MTT assay; format: functional; details: MIA PaCa-2, 72 h; outline: as §1
Caco-2 = experiment: Cytotoxicity against human Caco2 cells after 72 hrs by MTT assay; format: functional; details: Caco-2, 72 h; outline: as §1

CN1CCN(c2ccc3[nH]c(-c4ccc5[nH]c(-c6ccc(O)cc6)nc5c4)nc3c2)CC1 [HOECHST 33258]
GI50 (MCF7): 5.7 µM | Activity (HeLa [1]): 42.6% | GI50 (HeLa [2]): 116 µM | Activity (HeLa [3]): 43.1% | Activity (HeLa [4]): 7.1% | Activity (HeLa [5]): 45.7% | GI50 at 72 h [6]: 158 µM | Activity (HeLa [7]): 8.4% | GI50 (AGS): 112 µM | Activity (HeLa [8]): 51.3% | Activity (HeLa [9]): 49% | GI50 (NCI-H358): 91.7 µM | GI50 (HEp-2): 132 µM | Activity (HeLa [10]): 11.2% | Activity (HeLa [11]): 41.6% | GI50 (MIA PaCa-2): 192 µM | GI50 (Caco-2): 84 µM
